Screens: PubChem, The Scripps Research Institute Molecular Screening Center
This is a sample that favours compounds with a hit; in the whole collection about 1.9% have one here.
M4 PAM: positive allosteric modulators of human muscarinic M4 receptor. CHO-K1 hM4/Gqi5, Fluo-8 calcium fluorescence, ACh EC20; 0% = ACh EC20, 100% = maximal ACh. activation, % at 3 µM. P08173. hit rate 0.4% among 360,000;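 active means activation above its plate's cutoff, the mean activation of sample wells plus 3 SD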
Target sequence (P08173 whole entry, looked up): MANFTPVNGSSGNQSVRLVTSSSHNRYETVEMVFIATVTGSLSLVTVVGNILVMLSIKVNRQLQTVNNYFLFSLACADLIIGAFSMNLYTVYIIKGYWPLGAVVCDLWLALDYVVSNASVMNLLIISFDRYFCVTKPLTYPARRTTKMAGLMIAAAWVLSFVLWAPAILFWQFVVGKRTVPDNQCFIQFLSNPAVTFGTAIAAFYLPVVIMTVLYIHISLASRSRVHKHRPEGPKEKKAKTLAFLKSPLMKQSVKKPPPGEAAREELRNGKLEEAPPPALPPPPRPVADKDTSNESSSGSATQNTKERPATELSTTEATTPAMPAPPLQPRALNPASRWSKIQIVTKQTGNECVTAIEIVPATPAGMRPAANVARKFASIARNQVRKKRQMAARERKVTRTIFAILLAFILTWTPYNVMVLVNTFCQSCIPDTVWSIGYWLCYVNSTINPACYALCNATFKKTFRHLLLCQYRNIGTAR
CHRM5 agonist: agonists of human muscarinic M5 receptor (CHRM5). activation, % at 3 µM. hit rate 0.19% among 360,000. P08912. CHO-K1 hM5 cells, Fluo-8 calcium fluorescence; 0% DMSO wells, 100% maximal acetylcholine response;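 active means activation above the run's mean over test compounds plus 3 SD, cut at about 23% in these data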;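 further: signal is peak over basal fluorescence ratio across the kinetic read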
CHRM5 PAM: CHRM5 positive allosteric modulation. P08912. CHO-K1 hM5, Fluo-8 calcium, ACh EC20 PAM; 0% = ACh EC20, 100% = ACh EC100. activation, % at 3 µM. hit rate 0.3% among 360,000;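 active means activation above the run cutoff, the mean activation of all test compounds plus 3 SD, cut at about 18% in these data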
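Probe or stimulus: acetylcholine, EC20 level; Assay system: human M5 receptor in CHO-K1 cells; Schedule: compound preincubation 140 s before EC20 acetylcholine addition; Technique: intracellular calcium via Fluo-8 fluorescence; Dosing: single-point, 3 µM nominal; Read-out basis: percent activation from peak-over-basal fluorescence ratio, scaled EC20-to-EC100 acetylcholine; Repeats: one well per compound, no replicates.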
M5 antag: antagonists of human muscarinic M5 receptor (CHRM5); P08912; CHO-hM5 cells, Fluo-8 calcium fluorescence, ACh EC80; inhibition, % at 3 µM; hit rate 0.59% among 360,000; AID 624040;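 active means inhibition above a per-plate cutoff, the mean of that plate's test compounds plus 3 SD, cut at about 27% in these data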
M4 antag: CHRM4 antagonism in calcium assay | P08173 | CHO-hM4 cells, ACh EC80, Fluo-8 calcium fluorescence | inhibition, % at 3 µM | hit rate 0.73% among 360,000 | AID 624125;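 active means inhibition above its plate's cutoff, the mean inhibition of sample wells plus 3 SD, cut at about 27% in these data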
CHRM4 agonist: CHRM4 agonism in calcium assay | CHO-K1 hM4/Gqi5, Fluo-8 calcium fluorescence; vehicle 0%, full acetylcholine response 100% | activation, % at 3 µM | hit rate 0.14% among 360,000 | AID 624127;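 active means activation above the run mean over all test wells plus 3 SD, cut at about 32% in these data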;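 further: peak over basal fluorescence ratio per well then scaled between controls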
Large screens that a line does not name were inactive.

CCOC(=O)C1CCCN(c2c(C(=O)c3ccccc3)cnc3ccc(OC)cc23)C1 (stereo not drawn)	CHRM5 agonist 32
CC[N+](C)(CC)CCC(c1ccccc1)C1CCCCC1 (stereo not drawn)	M5 antag 99, M4 antag 97
CC1=NN(c2ccccc2)C(c2ccco2)C1 (stereo not drawn)	none
COc1ccc(Oc2nnc(-c3ccccc3)cc2C#N)cc1	M4 PAM 27
CCOC(=O)c1oc2ccc(CNC3CCCCC3)c(Cl)c2c1C	M4 antag 55
Nc1nonc1NN=C1CCCCC1	CHRM5 PAM 21
Cc1ccccc1Sc1ccc(N)cn1	M4 antag 33
COC(=O)c1cn(Cc2ccccc2C)nn1	M4 PAM 22
COCCCNc1nccn2ccnc12	none
COC(=O)c1c(NC(C)=O)sc(C)c1C	none
Cc1noc(NS(=O)(=O)c2ccc(NC(=O)c3ccc(N4C(=O)c5ccccc5C4=O)cc3)cc2)c1C	CHRM5 PAM 19.1
Cc1cc(=O)[nH]c2c1c(-c1ccccc1)nn2C	M4 antag 100
Cc1cc(OCCCC(=O)Nc2cccc(-n3cnnn3)c2)ccc1Cl	M5 antag 27.2
CCn1cc(/C=C(\NC(=O)c2ccccc2OC)C(=O)N2CCOCC2)c2ccccc21	none
CNC(=S)N1CCN(c2cccc(OC)c2)CC1	M4 antag 33
C=CCN(C(=O)CN1CCCCC1)c1nc(-c2ccccc2)cs1	none
CN(C(=O)COC(=O)C1=COCCO1)C1(C#N)CCCCC1	none
CC(=O)OCCCNc1cc(Sc2ccc(Cl)cc2)c2nonc2c1[N+](=O)[O-]	M4 PAM 22.4
Cc1cccc(N=[N+]([O-])c2cccc(C)n2)n1	none
CCN(CCn1cccn1)C(=O)CCc1nnc(-c2ccc3c(c2)OCO3)o1	CHRM5 PAM 21.7
COc1ccc(S(=O)(=O)N2CC3CCCN3c3cc(C(F)(F)F)ccc32)cc1 (stereo not drawn)	none
C/C(=N\NC(N)=S)c1ccc(Cl)s1	none
COC(=O)C1=NN(c2ccc(C)cc2)C2(S1)SC(C(C)=O)=C(C)N2c1ccccc1 (stereo not drawn)	CHRM5 PAM 21
COc1ccc(C2C(C#N)=C(N)Oc3cc(O)ccc32)cc1OC (stereo not drawn)	none
Cc1c(Br)cccc1NC(=O)C1(C)CCN1C(C)C (stereo not drawn)	none
COc1ccc2c(c1)CCc1cn3nc(C)cc3nc1-2	CHRM5 PAM 19
CC(=O)c1ccc(N2CCN(CC(O)COC(c3ccccc3)c3ccccc3)CC2)cc1 (stereo not drawn)	M4 antag 40
COc1ccc(CC2S/C(=N/N=C/c3ccccc3O)NC2=O)cc1 (stereo not drawn)	none
COc1ccc(N2Cc3ccc(OC)c(OC)c3C2=O)cc1	M4 antag 60
Cc1cccc(C(=O)N2CCC[C@H]2C(=O)N2CCC[C@H]2C(=O)NCc2ccncc2)c1	none
CC(=O)Nc1ccc(N/C(N)=N/c2nc(C)cc(C)n2)cc1	none
CNC(=O)c1ccc(NC(=O)C2CCN(c3ncnc4sc(C)c(C)c34)CC2)cc1	M4 antag 70, CHRM4 agonist 72
C=CCCC1(C)C(=O)N(c2ccccc2)c2ccccc21 (stereo not drawn)	CHRM5 PAM 25
CCNC(=S)NC1CC2CCCC(C1)N2Cc1ccc(C)cc1 (stereo not drawn)	none
N#Cc1ccc(/C=C/C(=O)c2ccc3c(c2)OCO3)cc1	M4 PAM 17.4
O=C(c1ccccc1)c1sc(N2CCCCCC2)nc1-c1ccccc1	none
COc1ccc(-c2nnc(-c3ccc(OCC(C)C)cc3)o2)cc1	M4 PAM 22
COc1ccc(C)cc1S(=O)(=O)NNc1nc(C)cc(C)n1	none
CC(=O)c1ccc(NC(=O)Cn2cnc(S(=O)(=O)N3CCc4ccccc43)c2)cc1	none
Nc1nc2c(nc(SCc3ccccc3Br)n2[C@@H]2O[C@H](CO)[C@@H](O)[C@H]2O)c(=O)[nH]1	none
CNCCC=C1c2ccccc2C=Cc2ccccc21	M5 antag 99, M4 antag 90
O=[N+]([O-])c1cccc(COc2ccc(CN3CCCCC3)cc2)c1	M4 antag 56
CN1C(=O)CSC1=Nc1ccc(F)cc1	M4 PAM 14
CN(CC(=O)Nc1ccc(C#N)cc1)Cc1ccc(Cl)cc1Cl	M5 antag 27
Cc1nc2ccc(NS(=O)(=O)c3ccc4c(c3)OCCO4)cc2s1	M4 antag 27
O=C(CNC(=O)c1cccs1)N/N=C/c1c(F)cccc1Cl	none
COc1ccc(Cl)cc1N1CC(c2nc3ccccc3[nH]2)CC1=O (stereo not drawn)	none
Cc1cc(=O)n2nc(N3CCCC3C(=O)NCCCN3CCCCC3)sc2n1 (stereo not drawn)	CHRM5 PAM 19
C(=Cc1c[nH]c2ccccc12)c1ccc2ccccc2n1	CHRM4 agonist 36
Cc1ccc(CNC(=O)C2(C)CCN2C(=O)Cc2ccc(C(C)(C)C)cc2)cc1 (stereo not drawn)	none
CCCCCCCCCCCCCCCC[n+]1ccc(C(N)=O)cc1	none
Cc1ccc(S(=O)(=O)NCCCNS(=O)(=O)c2ccccc2Br)cc1	none
CCCOC(=O)C1=C(C)OC23OC(N)=C(C#N)C12C(=O)c1ccccc13 (stereo not drawn)	M4 antag 34
CCCCn1nnnc1C(c1ccc(OC)cc1)N1CCN(C/C=C/c2ccccc2)CC1 (stereo not drawn)	none
NS(=O)(=O)c1ccc(CCNC(=O)c2ccc3c(c2)N(Cc2ccccc2)CCS3)cc1	M5 antag 31
CCC(OC(=O)c1ccco1)C(=O)NCc1ccc(C)cc1 (stereo not drawn)	none
Cn1c(SCC(N)=O)nnc1C1CCN(S(=O)(=O)c2ccccc2C(F)(F)F)CC1	none
